Experimental findings from ChEMBL document CHEMBL1130096, “2-Cyclopropylindoloquinones and their analogues as bioreductively activated antitumor agents: structure-activity in vitro and efficacy in vivo” (J Med Chem, 1997) are described below.

A short description of series [1]: Hypoxic cytotoxic ratios of the concentration required to kill 50% of the aerobic cells and concentration required to kill hypoxic cells. Type of series: cell-based, Cricetulus griseus. The conditions noted are these: chinese hamster, V79 cells; read-out: HCR.
Series [2] deals with Mus musculus. The series can be described thus: compound was evaluated in vivo in mice bearing [RIF-1] tumor cells 90 mg kg-1 drug dose. MTD is the […]. Type of series: functional.
The test system of series [3] is Mus musculus. The experiment in a line: compound was evaluated in vivo in mice bearing [RIF-1] tumor cells at 50 mg kg-1 drug dose. MTD is the […]. Type of series: functional.
The test system of series [4] is Mus musculus. The experiment in a line: compound was evaluated in vivo in mice bearing [KHT] tumor cells at 90 mg kg-1 drug dose. MTD is the […]. Type of series: functional.
Series [5] deals with Mus musculus. The series can be described thus: compound was evaluated in vivo in mice bearing [KHT] tumor cells at 20 mg kg-1 drug dose. MTD is the […]. Format: functional.
In series [6] the test system is Mus musculus. The experiment in a line: compound was evaluated in vivo in mice bearing [RIF-1] tumor cells for the relative surviving fraction of cells at 90 mg kg-1 drug dose. Type of series: functional. The essentials: (§1)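 Mice bearing RIF-1 or KHT murine sarcomas. Maximum tolerated dose (MTD) established for each drug. Drug given alone at MTD, or at 20 or 50 mg kg-1 combined with a single X-ray dose: 15 Gy for RIF-1, 10 Gy for KHT. Radiation dose chosen to kill most oxic tumor cells. Read-out was tumor cell surviving fraction relative to untreated control, reported as mean.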

In series [7] the test system is Mus musculus. The experiment in a line: compound was evaluated in vivo in mice bearing [RIF-1] tumor cells for the relative surviving fraction of cells at 50 mg kg-1 drug dose. Format: functional. The essentials: as §1
Series [8] has as its system V79. The series can be described thus: In vitro concentration required to kill 50% of the aerobic cells. Format: functional, Cricetulus griseus.
For series [9], the system named is Mus musculus. The experiment in a line: compound was evaluated in vivo in mice bearing [RIF-1] tumor cells at 20 mg kg-1 drug dose. MTD is the […]. Format: functional.
Series [10] deals with Mus musculus. The series can be described thus: compound was evaluated in vivo in mice bearing [KHT] tumor cells for the relative surviving fraction of cells at 50 mg kg-1 drug dose. Format: functional. The gist of the method: as §1
Series [11] deals with Mus musculus. The series can be described thus: compound was evaluated in vivo in mice bearing [KHT] tumor cells for the relative surviving fraction of cells at 20 mg kg-1 drug dose. Format: functional. The essentials:
as §1

Series [12] concerns Mus musculus. The experiment in a line: compound was evaluated in vivo in mice bearing [KHT] tumor cells at 50 mg kg-1 drug dose. MTD is the […]. Type of series: functional.
The test system of series [13] is V79. The experiment in a line: In vitro concentration required to kill hypoxic cells V79-379A cells. Type of series: functional, Cricetulus griseus.
Series [14] has as its system Mus musculus. The series can be described thus: compound was evaluated in vivo in mice bearing [KHT] tumor cells for the relative surviving fraction of cells at 90 mg kg-1 drug dose. Format: functional. The essentials:
as §1

Series [15] concerns Mus musculus. The experiment in a line: compound was evaluated in vivo in mice bearing [RIF-1] tumor cells for the relative surviving fraction of cells at 20 mg kg-1 drug dose. Type of series: functional. The essentials: as §1
Series [16] deals with Mus musculus. The experiment in a line: compound was were evaluated in vivo in mice bearing [KHT] murine sarcoma tumor cells at 100 mg kg-1 drug dose. MTD is the […]. Type of series: functional.
Series [17] has as its system Mus musculus. The series can be described thus: compound was evaluated in vivo mice bearing [RIF-1] murine sarcoma tumor cells at 100 mgkg-1 drug dose. MTD is the […]. Format: functional.
The subject of series [18] is Mus musculus. The series can be described thus: compound was evaluated in vivo in mice bearing [KHT] murine sarcoma tumor cells at 100 mg kg-1 drug dose. MTD is the […]. Type of series: functional.
Series [19] relates to Mus musculus. The series can be described thus: compound was evaluated in vivo in mice bearing [RIF-1] murine sarcoma tumor cells at 100 mgkg-1 drug dose. MTD is the […]. Type of series: functional.
Series [20] relates to V79. The series can be described thus: In vitro concentration required to kill 50% of the aerobic cells under the conditions of the assay. Type of series: functional, Cricetulus griseus.
Series [21] deals with V79. The experiment in a line: In vitro concentration required to kill hypoxic cells V79-379A cells was determined for all the compounds using the MTT(3-(4,5-dimethylthiazol-2-y1)-2,5-diphenyl-2H-tetrazolium bromide) assay. Type of series: functional, Cricetulus griseus.
Series [22] is described as follows: hypoxic cytotoxic ratios (HCR) of the concentration required to kill 50% of the aerobic cells and concentration required to kill hypoxic cells. The conditions noted are these: read-out: HCR.

The structures appear in SMILES notation.

With `Cc1c(CO)c2c(n1C)C(=O)C=C(N1CC1C)C2=O` (stereo not drawn), the selectivity ratio in series [1] was 188. The MTD in the series on Mus musculus [2], in the series on Mus musculus [3], in the series on Mus musculus [4], in the series on Mus musculus [5], with Mus musculus [9] and in the series with Mus musculus [12] was 90 mg/kg throughout. The “Mean relative surviving fraction” value is given as 0.02 with Mus musculus [6]; under 0.0001 with Mus musculus [7]; 0.005 with Mus musculus [10]; 0.008 with Mus musculus [11]; 0.15 in the series on Mus musculus [14]; under 0.0001 in the series on Mus musculus [15]. Also, the C50 stood at 94 µM with V79 [8] and 0.5 µM in the series with V79 [13].
For the compound `COC1=CC(=O)c2c(c(COC(N)=O)cn2C)C1=O`, the selectivity ratio in series [1] was found to be 83.8. The C50 in the series on V79 [8] amounted to 3.1 µM; in the series with V79 [13], 0.037 µM.
For the compound `COC(=O)c1c2c(n(C)c1C(C)C)C(=O)C=C(OC)C2=O`, the selectivity ratio in series [1] was determined as 1. Further, the C50 with V79 [8] and in the series on V79 [13] was 150 µM throughout.
`Cn1c2c(c(CO)c1C1CC1)C(=O)C(N1CC1)=CC2=O`: the MTD in the series on Mus musculus [16], in the series on Mus musculus [17], in the series on Mus musculus [18] and with Mus musculus [19] was 100 mg/kg in each case. Moreover, in [1], the selectivity ratio was 104. Further, the values for the C50 with V79 [8] and with V79 [13] were 0.603 µM and 0.0058 µM, respectively.
On to `COC1=CC(=O)c2c(c(COC(N)=O)c(C3CC3)n2C)C1=O`, for which the selectivity ratio in series [1] was 65.9. Besides, the C50 in the series on V79 [8] came out at 29 µM; with V79 [13], 0.44 µM.
With `Cn1c2c(c(CO)c1C1CCCCC1)C(=O)C(N1CC1)=CC2=O`, the selectivity ratio in [1] was found to be 37. In addition, the C50 with V79 [8] was determined as 34.5 µM; in the series with V79 [13] it was 0.93 µM.
For `Cc1c(CO)c2c(n1C)C(=O)C=C(N1CC1)C2=O`, the selectivity ratio in [1] worked out at 12.8. The C50 in the series with V79 [8] amounted to 0.149 µM; in the series on V79 [13] it was 0.0116 µM.
As to `CC1CN1C1=CC(=O)c2c(c(COC(N)=O)c(C3CC3)n2C)C1=O` (stereo not drawn), the selectivity ratio in [1] is 27.2. For the same compound, the C50 in the series with V79 [8] is 12.5 µM; in the series on V79 [13], 0.459 µM.
Taken in the same sequence, the figures for `CC(C)c1c(COC(N)=O)c2c(n1C)C(=O)C=C(N1CC1C)C2=O` (stereo not drawn) were 23.7, 20.6 µM and 0.87 µM.
Consider `O=C1C(N2CC2)=CC(=O)c2c1c(CO)c1n2CC2CC12` (stereo not drawn), for which, in series [1], the selectivity ratio worked out at 13.2. The C50 in the series with V79 [8] is 0.965 µM; in the series on V79 [13], 0.073 µM.
Take `COC1=CC(=O)c2c(c(CO)cn2C)C1=O`: the selectivity ratio in [1] was 0.92. Moreover, the C50 stood at 220 µM in the series with V79 [8] and 240 µM in the series with V79 [13].
With `COC1=CC(=O)c2c(c(CO)c(C3CC3)n2C)C1=O`, the selectivity ratio in series [1] came out at 0.65. Also, the C50 stood at 540 µM with V79 [8] and 820 µM in the series with V79 [13].
For `Cc1c(CO)c2c(n1C)C(=O)C=C(N1C(C)C1C)C2=O` (stereo not drawn), in that order: 14.2, 202 µM and 14.2 µM.
`Cn1cc(CO)c2c1C(=O)C=C(N1CC1)C2=O`: the selectivity ratio in series [1] amounted to 15.4. For the same compound, the C50 in the series with V79 [8] was determined as 0.153 µM; in the series with V79 [13] it was 0.0086 µM.
On to `NC(=O)OCc1c2c(n3c1C1CC1C3)C(=O)C=C(N1CC1)C2=O` (stereo not drawn), for which the C50 in the series with V79 [8] and in the series on V79 [13] was 0.003 µM in each case.
In the case of `Cn1cc(COC(N)=O)c2c1C(=O)C=C(N1CC1)C2=O`, the selectivity ratio in series [1] came out at 1.46. The C50 was determined as 0.00019 µM in the series on V79 [8] and 0.00013 µM with V79 [13].
As for `Cn1c2c(c(COC(N)=O)c1C1CC1)C(=O)C(N1CC1)=CC2=O`, the selectivity ratio in [1] is 45. Moreover, the C50 in the series on V79 [8] came to 3.33 µM; in the series with V79 [13] it was 0.074 µM.
For the compound `COC(=O)c1c2c(n(C)c1C1CC1)C(=O)C=C(N1CC1)C2=O`, in [1], the selectivity ratio amounted to 1.8. Further, the C50 in the series on V79 [8] worked out at 1.72 µM; in the series with V79 [13] it was 0.93 µM.
Turning to `CC(C)c1c(CO)c2c(n1C)C(=O)C=C(N1CC1)C2=O`, the selectivity ratio in [1] was found to be 32.5. For the same compound, the values for the C50 in the series on V79 [8] and with V79 [13] were 25.7 µM and 0.79 µM, respectively.
On to `COC1=CC(=O)c2c(c(C)c(C(C)C)n2C)C1=O`, for which, in series [1], the selectivity ratio was 1.88. In addition, the C50 with V79 [8] turned out to be 1.236 µM; with V79 [13], 0.657 µM.
Consider `COC1=CC(=O)c2c(c(CO)c(C3CCCCC3)n2C)C1=O`, for which, in series [1], the selectivity ratio came to 6. For the same compound, the C50 turned out to be 122.4 µM in the series on V79 [8] and 20.5 µM with V79 [13].
As for `COC(=O)c1c2c(n(C)c1C1CC1)C(=O)C=C(OC)C2=O`, in series [1], the selectivity ratio turned out to be 1.7. The C50 was found to be 103.5 µM in the series with V79 [8] and 59.8 µM in the series with V79 [13].
For `Cc1c2c(n(C)c1C(C)C)C(=O)C=C(N1CC1)C2=O`, the C50 is 0.333 µM in the series on V79 [20] and 0.188 µM in the series on V79 [21]. In addition, the selectivity ratio in series [22] worked out at 1.77.
Consider `CC(C)c1c(CO)c2c(n1C)C(=O)C=C(N1CC1C)C2=O` (stereo not drawn), for which the selectivity ratio in series [1] was 9.2. Moreover, the C50 in the series on V79 [8] was 127.8 µM; in the series with V79 [13] it was 13.9 µM.
On to `Cc1c(CO)c2c(n1C)C(=O)C=C(NCC(C)(C)O)C2=O`, for which, in [1], the selectivity ratio was determined as 2.5. In addition, the results for the C50 in the series with V79 [8] and in the series on V79 [13] were 1260 µM and 500 µM, respectively.
With `COC1=CC(=O)c2c(c(COC(N)=O)c(C(C)C)n2C)C1=O`, in series [1], the selectivity ratio came out at 179. The C50 in the series with V79 [8] turned out to be 20.9 µM; in the series on V79 [13], 0.117 µM.
For `CC(C)c1c(COC(N)=O)c2c(n1C)C(=O)C=C(N1CC1)C2=O`, in that order: 8.7, 47.5 µM and 5.46 µM.
Take `COC1=CC(=O)c2c(c(CO)c(C(C)C)n2C)C1=O`: the selectivity ratio in series [1] was found to be 4. In addition, the C50 in the series with V79 [8] was 800 µM; with V79 [13], 200 µM.
For `COC1=CC(=O)c2c(c(CO)c3n2CC2CC32)C1=O` (stereo not drawn), in [1], the selectivity ratio amounted to 1.8. Moreover, the C50 in the series on V79 [8] stood at 108.4 µM; with V79 [13], 60.6 µM.
With `CC1CN1C1=CC(=O)c2c(c(CO)c(C3CC3)n2C)C1=O` (stereo not drawn), the selectivity ratio in series [1] was 23.4. Moreover, the C50 in the series on V79 [8] was 130 µM; in the series on V79 [13] it was 5.6 µM.
For `COC1=CC(=O)c2c(c(CO)c(C)n2C)C1=O`, in that order: 3.78, 1077 µM and 284.8 µM.
Regarding `Cn1c(/C=C/CO)c(CO)c2c1C(=O)C=C(N1CC1)C2=O` [APAZIQUONE], the selectivity ratio in [1] came out at 50.3. In addition, the C50 with V79 [8] was 0.19 µM; in the series on V79 [13], 0.0038 µM.
For the compound `CO[C@@]12[C@H](COC(N)=O)C3=C(C(=O)C(C)=C(N)C3=O)N1C[C@@H]1N[C@@H]12` [MITOMYCIN], the C50 in the series on V79 [8] amounted to 0.8 µM; with V79 [13], 0.4 µM.
